Experimental data taken from ChEMBL document CHEMBL4818983, “Structure-activity relationship and hypoglycemic activity of tricyclic matrines with advantage of treating diabetic nephropathy” (Eur J Med Chem, 2020).

Columns and labels:
[1] = Acute toxicity in Kunming mouse assessed as effect on blood GPT level at 250 to 1000 mg/kg, po administered as single dose measured for 7 days; type: organism-based; details: in vivo, 168 h, dose 250-1000 mg/kg, time 7 day
Procedure, shortened: (§1)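 Kunming mice each received one oral dose at 250, 500, 750 or 1000 mg·kg^-1 and were closely monitored for 7 days. At the end, blood was sampled and GOT, GPT, BUN and CRE were measured […] as liver and kidney function markers.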

[2] = Effect on high fat diet-fed po dosed C57BL/6J mouse model of obesity and diabetes assessed as water intake; type: organism-based; details: in vivo
[3] = system: L6; test: Increase in glucose consumption in rat L6 cells after 24 hrs by glucose oxidase assay; type: functional, cell-based
Procedure, shortened: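 L6 myotubes treated with DMSO, compound or RGZ (20 μM) at the indicated concentrations for 24 h. Culture supernatants assayed for glucose consumption and lactate release; lysed cells assayed for ATP, normalized to protein. Mean ± SD of 3 independent experiments vs DMSO.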

[4] = system: HepG2; test: Induction of glycolysis in human HepG2 cells assessed as reduction in cellular ATP production at 10 to 40 uM measured after 24 hrs; type: functional, cell-based; details: dose 10-40 µM
Procedure, shortened: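 HepG2 cells treated 24 h at the indicated concentrations; RGZ as reference. Supernatants used for glucose consumption and lactate release; lysed cells used for ATP, normalized to protein content. Mean ± SD of 3 or 4 separate experiments; compared with DMSO.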

[5] = system: L6; test: Induction of glycolysis in rat L6 cells assessed as increase in lactate release at 10 to 40 uM measured after 24 hrs; details: dose 10-40 µM
[6] = Acute toxicity in Kunming mouse assessed as effect on blood BUN level at 250 to 1000 mg/kg, po administered as single dose measured for 7 days; type: organism-based; details: in vivo, 168 h, dose 250-1000 mg/kg, time 7 day; procedure, shortened: as §1

CCCC[C@@H]1[C@H]2CCCN3CCC[C@@H](CN1S(=O)(=O)c1ccc(C(F)(F)F)cc1)[C@@H]23
Activity [1]: Non-Toxic | Activity [2]: 4.38 mL/day | Activity [3]: Dose-Dependent Effect | Activity [4]: Dose-Dependent Effect | Activity [5]: Dose-Dependent Effect | Activity [6]: Non-Toxic
